# Columns and labels:
# Type in all cases: functional
# [1] = Minimum inhibitory concentration against Haemophilus influenzae DILL Amp-R
# Summary of the method: (§1)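 MICs were determined by agar dilution following National Committee for Clinical Laboratory Standards recommendations. Values are in µg/mL.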
# [2] = test system: Staphylococcus aureus; assay: Minimum inhibitory concentration against Staphylococcus aureus ATCC 6538PEry-S; details: ATCC 6538P; summary of the method: as §1
# [3] = test system: Streptococcus pneumoniae; assay: Minimum inhibitory concentration against Streptococcus pneumoniae 5649 efflux; summary of the method: as §1
# [4] = Minimum inhibitory concentration against Streptococcus pneumoniae 5737 MLSB; summary of the method: as §1
# [5] = Minimum inhibitory concentration against Streptococcus pyogenes PIU2548 efflux; summary of the method: as §1
# [6] = test system: Staphylococcus aureus; assay: Minimum inhibitory concentration against Staphylococcus aureus A 5177 MLSB-i; summary of the method: as §1
# [7] = Minimum inhibitory concentration against Streptococcus pyogenes 930MLSB; summary of the method: as §1
# [8] = test system: Staphylococcus aureus; assay: Minimum inhibitory concentration against Staphylococcus aureus A 5278 MLSB-c; summary of the method: as §1
# [9] = test system: Streptococcus pneumoniae; assay: Minimum inhibitory concentration against Streptococcus pneumoniae ATCC 6303 Ery-S; summary of the method: as §1
# [10] = Minimum inhibitory concentration against Streptococcus pyogenes EES 61 Ery-S; summary of the method: as §1
SMILES,MIC [1] [µg/mL],MIC [2] [µg/mL],MIC [3] [µg/mL],MIC [4] [µg/mL],MIC [5] [µg/mL],MIC [6] [µg/mL],MIC [7] [µg/mL],MIC [8] [µg/mL],MIC [9] [µg/mL],MIC [10] [µg/mL]
CC[C@H]1OC(=O)[C@H](C)C(=O)[C@H](C)[C@@H](O[C@@H]2O[C@H](C)C[C@H](N(C)C)[C@H]2O)[C@](C)(OC/C=C/c2ccc3ccccc3n2)C[C@@H](C)C(=O)[C@H](C)[C@H]2NC(=O)O[C@@]21C,8,0.39,1,64,1,0.39,16,> 100,0.125,0.125
CC[C@H]1OC(=O)[C@H](C)C(=O)[C@H](C)[C@@H](O[C@@H]2O[C@H](C)C[C@H](N(C)C)[C@H]2O)[C@](C)(OC/C=C/c2ccc3cccnc3c2)C[C@@H](C)C(=O)[C@H](C)[C@H]2NC(=O)O[C@@]21C,4,0.05,0.5,4,1,0.05,> 128,> 100,0.03,0.03
CC[C@H]1OC(=O)[C@H](C)C(=O)[C@H](C)[C@@H](O[C@@H]2O[C@H](C)C[C@H](N(C)C)[C@H]2O)[C@](C)(OCCNCCc2ccccc2)C[C@@H](C)C(=O)[C@H](C)[C@@H](O)[C@]1(C)O,64,6.2,4,> 128,8,6.2,> 128,> 100,2,2
CC[C@H]1OC(=O)[C@H](C)C(=O)[C@H](C)[C@@H](O[C@@H]2O[C@H](C)C[C@H](N(C)C)[C@H]2O)[C@](C)(OC/C=C/c2cccc3ncccc23)C[C@@H](C)C(=O)[C@H](C)[C@H]2NC(=O)O[C@@]21C,8,0.1,0.25,2,0.25,0.1,> 128,> 100,0.03,0.03
CC[C@H]1OC(=O)[C@H](C)C(=O)[C@H](C)[C@@H](O[C@@H]2O[C@H](C)C[C@H](N(C)C)[C@H]2O)[C@](C)(OCCNCCCCc2ccccc2)C[C@@H](C)C(=O)[C@H](C)[C@H]2NC(=O)O[C@@]21C,4,0.39,2,16,2,0.2,> 128,> 100,0.03,0.125
CC[C@H]1OC(=O)[C@H](C)C(=O)[C@H](C)[C@@H](O[C@@H]2O[C@H](C)C[C@H](N(C)C)[C@H]2O)[C@](C)(OCCNCc2cnc3ccccc3c2)C[C@@H](C)C(=O)[C@H](C)[C@H]2NC(=O)O[C@@]21C,2,0.1,2,4,2,0.1,16,> 100,0.03,0.03
CC[C@H]1OC(=O)[C@H](C)C(=O)[C@H](C)[C@@H](O[C@@H]2O[C@H](C)C[C@H](N(C)C)[C@H]2O)[C@](C)(OCCNCCc2ccccc2)C[C@@H](C)C(=O)[C@H](C)[C@H]2NC(=O)O[C@@]21C,4,0.2,2,> 128,2,0.1,> 128,> 100,0.03,0.03
CC[C@H]1OC(=O)[C@H](C)C(=O)[C@H](C)[C@@H](O[C@@H]2O[C@H](C)C[C@H](N(C)C)[C@H]2O)[C@](C)(OC/C=C/c2cccc3cnccc23)C[C@@H](C)C(=O)[C@H](C)[C@H]2NC(=O)O[C@@]21C,4,0.1,0.25,8,0.25,0.1,32,> 100,0.008,0.008
CC[C@H]1OC(=O)[C@H](C)C(=O)[C@H](C)[C@@H](O[C@@H]2O[C@H](C)C[C@H](N(C)C)[C@H]2O)[C@](C)(OCCNCc2ccccc2)C[C@@H](C)C(=O)[C@H](C)[C@H]2NC(=O)O[C@@]21C,2,0.2,2,> 128,2,0.39,> 128,> 100,0.03,0.03
CC[C@H]1OC(=O)[C@H](C)C(=O)[C@H](C)[C@@H](O[C@@H]2O[C@H](C)C[C@H](N(C)C)[C@H]2O)[C@](C)(OC/C=C/c2ccc(OC)cc2)C[C@@H](C)C(=O)[C@H](C)[C@@H](O)[C@]1(C)O,128,1.56,2,128,2,1.56,64,> 100,1,0.25
